For nine compounds, Activity, inhibition and IC50 results are on record in ChEMBL document CHEMBL4130509, “Sesquiterpenes from the Endophyte Glomerella cingulata” (J Nat Prod, 2017).

Usually inhibition stands for how much of the control response was suppressed. A word on the IC50: it is the midpoint of a concentration-inhibition curve.

The subject of one assay is HCT-8. Kind of assay: Cytotoxicity against human HCT8 cells by MTT assay. The class given is functional, cell-based. On the technique in general: Formazan colour is commonly taken as a measure of viable cells.
For the next assay, the system named is A2780. The assay can be described thus: Cytotoxicity against human A2780 cells by MTT assay. The format is functional, cell-based.
The subject of the next assay is Bel-7402. The assay can be described thus: Cytotoxicity against human Bel7402 cells by MTT assay. The format is functional, cell-based.
The next assay has as its system HCT-116. Kind of assay: Cytotoxicity against human HCT116 cells by MTT assay. The format is functional, cell-based.
The species entered for a further assay is Homo sapiens. Kind of assay: Cytotoxicity against human […] cells by MTT assay. The format is functional, cell-based.
The subject of assay [1] is BV-2. The assay can be described thus: Antiinflammatory activity against mouse BV2 cells assessed as inhibition of LPS-induced nitric oxide production at 1 uM after 24 hrs by griess assay relative to control. The class given is functional. Particulars: BV-2, 24 h. Summed up:
(§1)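 BV2 cells preincubated 24 h, then exposed to compounds and stimulated with LPS (E. coli 055:B5) for 24 h. Supernatant mixed with equal volume Griess reagent, 5 min at room temperature in the dark; absorbance read at 540 nm for NO. Curcumin as positive control.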

The test system of the next assay is A549. The assay can be described thus: Cytotoxicity against human A549 cells by MTT assay. The format is functional, cell-based.
Assay [2] deals with BV-2. The assay can be described thus: Antiinflammatory activity against mouse BV2 cells assessed as inhibition of LPS-induced nitric oxide production after 24 hrs by griess assay. The format is functional, cell-based. Particulars: BV-2, 24 h. Summed up:
as §1
On the technique in general: Griess reagent forms a coloured azo dye with nitrite.

Active and inactive are the calls of the source. No cut-off for these calls is given here.

Consider `CC1=C2C[C@@]3(C)C(=C[C@]2(O)OC1=O)C(=O)C=C[C@@H]3C`, for which the outcome in the assay with HCT-8, in the assay on A2780, in the assay with Bel-7402, in the assay on HCT-116, in the assay filed under Homo sapiens and in the assay with A549 was inactive. Besides, the inhibition at 1 µM in the assay on BV-2 [1] was 29.4%.
As to `CO[C@]12C=C3C(=O)C=C[C@H](C)[C@@]3(C)CC1=C(C)C(=O)O2`, the result in the assay with HCT-8, in the assay on A2780, in the assay on Bel-7402, with HCT-116, in the assay filed under Homo sapiens and with A549 was inactive. Moreover, the inhibition at 1 µM in the assay with BV-2 [1] is 36.1%.
Take `C=C(C)[C@@H]1C[C@@]2(C)C(=CC1=O)[C@@H]1O[C@@H]1[C@H](O)[C@@H]2C`: the outcome in the assay on HCT-8, in the assay on A2780, with Bel-7402, in the assay on HCT-116, in the assay listed under Homo sapiens and in the assay on A549 was inactive.
`COC(=O)[C@@H](C)c1cc2c(cc1O)C(=O)C=CC2(C)C`: the result with HCT-8, with A2780, in the assay with Bel-7402, in the assay with HCT-116, in the assay filed under Homo sapiens and in the assay with A549 was inactive. Besides, the inhibition at 1 µM in the assay on BV-2 [1] was 50.6%.
For `COC(=O)[C@H]1CCC(=O)N1Cc1cc(OC)c2c(OC)cc3cc(OCc4ccccc4)ccc3c2c1`, the result in the assay on HCT-8, with A2780, in the assay with Bel-7402, in the assay with HCT-116, in the assay listed under Homo sapiens and in the assay with A549 was inactive.
Regarding `CC(=O)O[C@H]1[C@H]2O[C@H]2C2=CC(=O)[C@]3(C[C@]2(C)[C@H]1C)O[C@]3(C)C=O`, the outcome with HCT-8, in the assay on A2780, with Bel-7402, in the assay on HCT-116, in the assay listed under Homo sapiens and in the assay with A549 was inactive.
Turning to `COc1cc(/C=C/C(=O)CC(=O)/C=C/c2ccc(O)c(OC)c2)ccc1O` [CURCUMIN], in the assay with BV-2 [2], the IC50 was 4 µM.
As to `CC(=O)O[C@H]1[C@@H]2O[C@H]2[C@H]2C[C@@]3(O)OC[C@@]4(C)O[C@]43C[C@]2(C)[C@H]1C`, the result in the assay with HCT-8, in the assay on A2780, in the assay on Bel-7402, in the assay on HCT-116, in the assay listed under Homo sapiens and in the assay with A549 was inactive.
For `CO[C@@]12OC(=O)C(C)=C1C[C@@]1(C)[C@H](C(=O)C=C[C@@H]1C)[C@@H]2O`, the outcome in the assay with HCT-8, in the assay on A2780, in the assay on Bel-7402, in the assay with HCT-116, in the assay listed under Homo sapiens and in the assay on A549 was inactive.
